The record followed here is ChEMBL document CHEMBL1806388, “3-(3-Phenoxybenzyl)amino-β-carboline: a novel antitumor drug targeting α-tubulin” (Bioorg Med Chem Lett, 2011).

A short description of test [1]: Cytotoxicity against human HeLaS3 cells after 24 to 72 hrs by MTT assay. In kind it is functional, cell-based. The settings on record: HeLa S3. The procedure, abridged: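 Growth inhibition of HeLa S-3 cells measured by MTT assay; IC50 taken as the drug concentration inhibiting cell growth by 50%. Values are mean ± S.D. of four independent experiments, each run in triplicate.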

A short description of test [2]: Cell cycle arrest in human HeLaS3 cells assessed as accumulation at G1 phase at 150 nM after 24 hrs using propidium iodide staining by flow cytometry (reference value: 56.42%). The settings on record: HeLa S3. (Flow cytometry measures light scatter and fluorescence of single cells or particles in a stream.)
The test system of test [3] is HeLa S3. The test is described as follows: Induction of apoptosis in human HeLaS3 cells assessed as fragmented nuclei at 150 to 1000 nM after 48 hrs using Hoechst 33342 staining by confocal laser microscopic analysis. Type of test: functional, cell-based. In a few lines:
(§1)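 HeLa S-3 cells treated with 0, 150, 300 or 1000 nM for 48 h, then nuclei stained with Hoechst 33342 and examined by fluorescence microscopy for chromatin condensation and fragmented nuclei.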

For test [4], the species on record is Homo sapiens. The test is described as follows: Binding affinity to alpha-tubulin in human HeLaS3 whole cell extract by MALDI/TOF-MS nalaysis.
Test [5] in a line: Cell cycle arrest in human HeLaS3 cells assessed as accumulation at sub-G1 phase at 150 nM after 24 hrs using propidium iodide staining by flow cytometry (reference value: 1.51%). The conditions noted are these: HeLa S3.
Test [6] is described as follows: Cell cycle arrest in human HeLaS3 cells assessed as accumulation at G2/M phase at 150 nM after 24 hrs using propidium iodide staining by flow cytometry (reference value: 22.45%). The settings on record: HeLa S3.
A short description of test [7]: Cell cycle arrest in human HeLaS3 cells assessed as accumulation at S phase at 150 nM after 48 hrs using propidium iodide staining by flow cytometry (reference value: 19.62%). The conditions noted are these: HeLa S3.
Test [8] in a line: Cell cycle arrest in human HeLaS3 cells assessed as accumulation at S phase at 150 nM after 12 hrs using propidium iodide staining by flow cytometry (reference value: 19.62%). The settings on record: HeLa S3.
A short description of test [9]: Cell cycle arrest in human HeLaS3 cells assessed as accumulation at sub-G1 phase at 150 nM after 48 hrs using propidium iodide staining by flow cytometry (reference value: 1.51%). The conditions noted are these: HeLa S3.
A short description of test [10]: Cell cycle arrest in human HeLaS3 cells assessed as accumulation at sub-G1 phase at 150 nM after 36 hrs using propidium iodide staining by flow cytometry (reference value: 1.51%). The conditions noted are these: HeLa S3.
Test [11] has as its system HeLa S3. The test is described as follows: Induction of apoptosis in human HeLaS3 cells assessed as increase of activated caspase 3 level by Western blot analysis. The settings on record: TDE = time-dependent effect. In kind it is functional, cell-based. In a few lines: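 Cleaved caspase-3 detected by Western blot of HeLa S-3 cell extracts after 6, 12, 24 or 48 h treatment; untreated extract as control, β-actin as loading control.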
On the technique in general: Immunoblotting shows a protein as a band on a membrane.

Test [12] in a line: Cell cycle arrest in human HeLaS3 cells assessed as accumulation at S phase at 150 nM after 24 hrs using propidium iodide staining by flow cytometry (reference value: 19.62%). The conditions noted are these: HeLa S3.
The nature of test [13]: Cell cycle arrest in human HeLaS3 cells assessed as accumulation at G2/M phase at 150 nM after 36 hrs using propidium iodide staining by flow cytometry (reference value: 22.45%). The conditions noted are these: HeLa S3.
Test [14] deals with HeLa S3. The test is described as follows: Induction of apoptosis in human HeLaS3 cells assessed as DNA fragmentation at 150 to 1000 nM after 48 hrs by electrophoresis analysis. In kind it is functional, cell-based. In a few lines: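 HeLa S-3 cells exposed to 0–1000 nM for 48 h; genomic DNA extracted and run on a 2% agarose gel next to a 100 bp ladder to look for fragmentation.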

Test [15] is described as follows: Cell cycle arrest in human HeLaS3 cells assessed as accumulation at G1 phase at 150 nM after 12 hrs using propidium iodide staining by flow cytometry (reference value: 56.42%). The settings on record: HeLa S3.
The nature of test [16]: Cell cycle arrest in human HeLaS3 cells assessed as accumulation at G2/M phase at 150 nM after 12 hrs using propidium iodide staining by flow cytometry (reference value: 22.45%). The settings on record: HeLa S3.
The species entered for test [17] is Homo sapiens. The test is described as follows: Binding affinity to enolase in human HeLaS3 whole cell extract by MALDI/TOF-MS nalaysis.
Test [18] can be described thus: Cell cycle arrest in human HeLaS3 cells assessed as accumulation at S phase at 150 nM after 36 hrs using propidium iodide staining by flow cytometry (reference value: 19.62%). The settings on record: HeLa S3.
The nature of test [19]: Cell cycle arrest in human HeLaS3 cells assessed as accumulation at sub-G1 phase at 150 nM after 12 hrs using propidium iodide staining by flow cytometry (reference value: 1.51%). The conditions noted are these: HeLa S3.
Test [20] can be described thus: Cell cycle arrest in human HeLaS3 cells assessed as accumulation at G1 phase at 150 nM after 48 hrs using propidium iodide staining by flow cytometry (reference value: 56.42%). The settings on record: HeLa S3.
In test [21] the test system is HeLa S3. The test is described as follows: Induction of apoptosis in human HeLaS3 cells assessed as chromatin condensation at 150 to 1000 nM after 48 hrs using Hoechst 33342 staining by confocal laser microscopic analysis. Type of test: functional, cell-based. The procedure, abridged:
as §1

The nature of test [22]: Cell cycle arrest in human HeLaS3 cells assessed as accumulation at G1 phase at 150 nM after 36 hrs using propidium iodide staining by flow cytometry (reference value: 56.42%). The settings on record: HeLa S3.
Test [23] in a line: Cell cycle arrest in human HeLaS3 cells assessed as accumulation at G2/M phase at 150 nM after 48 hrs using propidium iodide staining by flow cytometry (reference value: 22.45%). The settings on record: HeLa S3.

The source made the active and inactive calls. The calls are words filed in the database; no cut-off is given here.

The IC50 is the point on the concentration scale where inhibition reaches its midpoint. High values mean a need for much substance, low ones inhibition by little substance. As to `Cc1ccc(CNc2cc3c(cn2)[nH]c2ccccc23)cc1`, inhibition in test [1] was half-maximal at 6.2 µM (IC50).

In the case of `COc1cccc(CNc2cc3c(cn2)[nH]c2ccccc23)c1`, the IC50 in [1] is 0.79 µM.

As for `Clc1ccc(CNc2nccc3c2[nH]c2ccccc23)cc1`, the midpoint of inhibition in test [1], the IC50, lay at 18 µM.

For the compound `Oc1ccccc1CNc1nccc2c1[nH]c1ccccc12`, in [1], the IC50 was 19 µM.

Consider `Cc1cccc(CNc2nccc3c2[nH]c2ccccc23)c1`, for which, in test [1], the midpoint of inhibition, the IC50, lay at 22 µM.

In test [1], `COc1ccc(CNc2cc3c(cn2)[nH]c2ccccc23)c(OC)c1OC` returned an IC50 of 4 µM.

In test [1], `COc1cccc(OC)c1CNc1cc2c(cn1)[nH]c1ccccc12` came in with an IC50 of 2.3 µM.

Turning to `c1ccc(COc2cccc(CNc3cc4c(cn3)[nH]c3ccccc34)c2)cc1`, the IC50 in test [1] was determined as 0.38 µM.

`COc1ccc(CNc2cc3c(cn2)[nH]c2ccccc23)c(OC)c1` showed an IC50 in test [1] of 4.8 µM.

`Clc1ccccc1CNc1nccc2c1[nH]c1ccccc12` showed an IC50 in test [1] of 19 µM.

`Cc1ccccc1CNc1nccc2c1[nH]c1ccccc12` gave an IC50 in test [1] of 13 µM.

`COc1ccc(CNc2cc3c(cn2)[nH]c2ccccc23)cc1OC` returned an IC50 in test [1] of over 100 µM.

In turn, `c1ccc(CNc2nccc3c2[nH]c2ccccc23)cc1` came in with an IC50 in test [1] of 24 µM. This counts as double-digit micromolar.

In test [1], `Cc1ccccc1CNc1cc2c(cn1)[nH]c1ccccc12` registered an IC50 of 0.3 µM.

Turning to `Clc1ccc(CNc2cc3c(cn2)[nH]c2ccccc23)cc1`, the half-inhibitory concentration (IC50) in test [1] was found to be 6.1 µM.

`c1ccc(Oc2ccc(CNc3nccc4c3[nH]c3ccccc34)cc2)cc1` gave an IC50 in test [1] of 15 µM.

Regarding `Clc1ccc(CNc2nccc3c2[nH]c2ccccc23)cc1Cl`, half-maximal inhibition in [1] (IC50) was put at 20 µM.

In [1], `FC(F)(F)c1ccc(CNc2cc3c(cn2)[nH]c2ccccc23)cc1` returned an IC50 of 47 µM.

The compound `c1ccc(Oc2ccc(CNc3cc4c(cn3)[nH]c3ccccc34)cc2)cc1` registered an IC50 in test [1] of 1.2 µM.

With `Oc1ccc(CNc2cc3c(cn2)[nH]c2ccccc23)cc1`, the IC50 in test [1] is 1.7 µM.

On to `COc1ccccc1CNc1cc2c(cn1)[nH]c1ccccc12`, for which the IC50 in [1] worked out at 0.8 µM. This IC50 lies about 2.1-fold lower than the previous one.

`c1ccc(Oc2cccc(CNc3nccc4c3[nH]c3ccccc34)c2)cc1` gave an IC50 in [1] of 2.3 µM. Compared with the last compound, the IC50 is about 2.9-fold higher.

As to `COc1ccc(CNc2cc3c(cn2)[nH]c2ccccc23)cc1`, the IC50 in test [1] is 20 µM. Against the preceding compound, the IC50 is about 8.7-fold higher.

Take `Clc1ccccc1CNc1cc2c(cn1)[nH]c1ccccc12`: the IC50 in [1] stood at 1 µM.

In [1], `Clc1cccc(CNc2nccc3c2[nH]c2ccccc23)c1` had an IC50 of 20 µM.

In the case of `COc1cccc(CNc2cc3c(cn2)[nH]c2ccccc23)c1OC`, half-maximal inhibition in [1] (IC50) was put at 3.2 µM.

As to `COc1cc(CNc2cc3c(cn2)[nH]c2ccccc23)cc(OC)c1OC`, in test [1], inhibition was half-maximal at 0.22 µM (IC50).

For `COc1cc(CNc2cc3c(cn2)[nH]c2ccccc23)cc(OC)c1`, the IC50 in test [1] was found to be 1.7 µM. This IC50 lies about 7.7-fold higher than the previous one.

Regarding `COc1ccc(CNc2nccc3c2[nH]c2ccccc23)cc1`, in test [1], the IC50 was found to be 22 µM.

`c1ccc(-c2ccccc2CNc2cc3c(cn2)[nH]c2ccccc23)cc1`: the IC50 in test [1] came to 3 µM.

Take `c1ccc(-c2ccc(CNc3cc4c(cn3)[nH]c3ccccc34)cc2)cc1`: the IC50 in [1] was over 30 µM.

The compound `O=[N+]([O-])c1ccccc1CNc1cc2c(cn1)[nH]c1ccccc12` returned an IC50 in [1] of 14 µM. This counts as double-digit micromolar.

In test [1], `Cc1cccc(CNc2cc3c(cn2)[nH]c2ccccc23)c1` registered an IC50 of 0.21 µM.

In the case of `Clc1cccc(CNc2cc3c(cn2)[nH]c2ccccc23)c1`, the IC50 in test [1] was 0.83 µM.

For `FC(F)(F)c1ccccc1CNc1cc2c(cn1)[nH]c1ccccc12`, in test [1], 6.7 µM corresponded to half-maximal inhibition (IC50).

`COc1cccc(CNc2nccc3c2[nH]c2ccccc23)c1` returned an IC50 in [1] of 24 µM.

Regarding `c1ccc(CNc2cc3c(cn2)[nH]c2ccccc23)cc1`, it took 0.11 µM to reach half-maximal inhibition in [1] (IC50). This IC50 is about 220-fold lower than that of the compound before.

For the compound `FC(F)(F)c1cccc(CNc2cc3c(cn2)[nH]c2ccccc23)c1`, in test [1], the IC50 amounted to 3.1 µM.

As to `O=[N+]([O-])c1cccc(CNc2cc3c(cn2)[nH]c2ccccc23)c1`, in test [1], the 50% inhibitory concentration (IC50) is over 30 µM.

On to `c1ccc(Oc2cccc(CNc3cc4c(cn3)[nH]c3ccccc34)c2)cc1`, for which the Activity in test [2] was determined as 21.2%; in test [5], 32.7%; in test [6], 30%; in [7] it was 20.2%; in test [8] it was 15.4%; in [9], 50.1%. Besides, the Activity in test [10] was 43.5%; with HeLa S3 [11], “tde”; in [12], 15.9%; in test [13] it was 19.2%; in [15] it was 8.4%; in [16] it was 65.9%. For the same compound, the Activity amounted to 15.6% in test [18]; 9.72% in test [19]; 18.4% in test [20]; 19% in test [22]; 9.52% in test [23]. The result in the test with HeLa S3 [3], in the test filed under Homo sapiens [4], with HeLa S3 [14], in the test filed under Homo sapiens [17] and with HeLa S3 [21] was Active. Moreover, the IC50 in test [1] came to 0.074 µM.

In [1], `Oc1ccccc1CNc1cc2c(cn1)[nH]c1ccccc12` yielded an IC50 of 28 µM.

In [1], `Oc1cccc(CNc2cc3c(cn2)[nH]c2ccccc23)c1` had an IC50 of 0.92 µM.

Turning to `COc1ccc(OC)c(CNc2cc3c(cn2)[nH]c2ccccc23)c1`, the IC50 in test [1] turned out to be 6.1 µM.

Regarding `COc1ccccc1CNc1nccc2c1[nH]c1ccccc12`, the IC50 in test [1] was determined as 15 µM.

For the compound `Cc1ccc(CNc2nccc3c2[nH]c2ccccc23)cc1`, in test [1], half-maximal inhibition (IC50) was put at 26 µM.
